# Assay outcomes as filed in PubChem BioAssay.
# Lipid droplet = inhibitors of hepatocyte lipid droplet formation, primary screen, imaging, high-throughput imaging, BODIPY stain. AML12 mouse hepatocytes, oleate lipid droplets. inhibition, % at 6.5 µM. hit rate 0.4% among 240,000;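 active means lipid droplet intensity inhibited by at least 50%, with more than 500 cells counted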
#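 Technique: fluorescence imaging, 20x objective, two fields per well / Assay system: AML12 hepatocytes (mouse) / Measure: % inhibition of lipid droplet signal / Doses: 6.5 µM single-point dosing / Incubation: overnight exposure / Reagent: 100 µM oleic acid challenge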
# core dimer inh = inhibitors of HCV core protein dimerization, primary screen, biochemical, TR-FRET, high-throughput; TR-FRET GST/Flag-core106 dimerization, 1536-well; inhibition, % at 5 µM; hit rate 0.33% among 300,000;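 active means inhibition above the mean of all tested compounds plus 3 SD, set per screening campaign, cut at about 45% in these data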
#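 System: GST-tagged and Flag-tagged HCV core protein residues 1-106 / Input: core106 proteins, GST 13.5 nM and Flag 17 nM / Buffer or medium: KF-containing HEPES buffer, pH 7.45, DTT, CHAPS, BSA / Probe or stimulus: Eu-anti-GST and XL665-anti-Flag labelled anti-tag antibodies / Schedule: 4 h, 22.5 °C incubation / Technique: TR-FRET 671 and 617 nm emission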
# HCV NS3 hel inh = inhibitors of HCV NS3 helicase, primary screen, biochemical, Cy5 molecular beacon fluorescence; Hepatitis C virus NS3 helicase; NS3 helicase DNA unwinding; inhibition, % at 10.9 µM; hit rate 0.56% among 290,000; AID 1800, 2009;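 active means inhibition above the mean of all tested compounds plus 3 SD, set per campaign, cut at about 35% in these data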;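 further: 0% = DMSO wells and 100% = thioflavine S control wells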
#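 Test system: hepatitis C virus NS3 helicase domain fragment enzyme. Also added: annealed dual-labelled DNA beacon duplex, ATP-started. Timing: 60 min unwinding reaction at 25 °C after ATP addition. Technique: Cy5 fluorescence. Measure: % inhibition of unwinding.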
# Tb MetRS inh = T. brucei MetRS inhibitors, primary screen, biochemical, luminescence | purified T. brucei MetRS, ATP depletion, Kinase-Glo luminescence | hit rate 0.4% among 360,000 | methionyl-tRNA synthetase (Trypanosoma brucei brucei) | AID 624268, 2012 | inhibition, % at 11.9 µM;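 active means inhibition above a per-plate cutoff of the control wells' mean inhibition plus 3 SD, cut at about 5.5% in these data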;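 further: 0% = DMSO wells median and 100% = median of wells with control inhibitor compound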
#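 Measured by: Kinase-Glo luciferase luminescence reporting remaining unconsumed ATP. Material: purified T. brucei MetRS enzyme. Doses: 11.9 µM compound single dose, 0.9% DMSO. Medium: HEPES buffer containing pyrophosphatase, BSA, spermine, DTT. Times: 15 min preincubation, 2 h reaction, all 25 °C. Reagent: methionine, ATP and bulk E. coli tRNA.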
# TbMetRS confirm = T. brucei MetRS inhibitors, confirmation, biochemical, luminescence. shares compounds with Tb MetRS inh. T. brucei MetRS enzyme, luminescence (ATP depletion). inhibition, % at 11.9 µM. hit rate 93% among 1,400; in the data active means inhibition above about 7%
# Jurkat tox = Jurkat T cell cytotoxicity, cytotoxicity control for T. brucei MetRS inhibitor project, luminescence, high throughput; inhibition, % at 8.3 µM; hit rate 12% among 1,400; Jurkat cells viability, ATP luminescence; shares compounds with Tb MetRS inh; in the data active means inhibition above about 15%;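 further: 0% = vehicle and 100% = reference inhibitor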
# Tb MetRS inh FP = T. brucei MetRS inhibitors, orthogonal assay for T. brucei MetRS inhibitor project, biochemical, fluorescence polarization. inhibition, % at 11.9 µM. purified T. brucei MetRS. shares compounds with Tb MetRS inh. AID 651607, 2012. hit rate 44% among 1,400; in the data active means inhibition above about 17%;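 further: 0% = vehicle wells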
# * marks the source's active call; other numbers are inactive results; u = inconclusive; x = not tested or not shown. An excerpt weighted towards active compounds, which were near 1.3% of everything screened.
SMILES,Lipid droplet,core dimer inh,HCV NS3 hel inh,Tb MetRS inh,TbMetRS confirm,Jurkat tox,Tb MetRS inh FP
CCSc1nsc(NC(=O)Nc2cccc(OC)c2)n1,-0.2,-5.8,1.2,0.3,x,x,x
COC(=O)c1ccc(-n2nc(C(F)(F)F)c3c2-c2ccoc2CC3)cc1,-1.1,1.7,13.3,-0.2,x,x,x
NC(=O)CC1C(=O)N(c2ccc(F)cc2)C(=O)N1NC(=O)CCc1ccccc1 (stereo not drawn),0.5,0.0,-0.1,0.3,x,x,x
COCCCNC(=S)NNC(=O)c1ccc(S(=O)(=O)N2CCC(C)CC2)cc1,6.0,-3.6,-9.5,58.7*,80.5*,3.0,50.0*
O=C(N/N=C/c1ccc[nH]1)c1ccc(O)cc1,3.6,0.0,-0.7,0.7,x,x,x
CNc1ccc(Br)cc(C(=O)/C=C/c2ccc(OC)cc2OC)c1=O,-61.5,28.2,33.5,-0.4,x,x,x
O=C1/C(=C\c2ccco2)SC(=S)N1c1ccc(O)cc1,2.7,-2.6,25.1,-0.3,x,x,x
COc1cc(C2C(C#N)=C(N)Oc3cc(C)n(CCc4ccccc4)c(=O)c32)cc2c1OCO2 (stereo not drawn),-4.0,14.4,13.0,85.3*,11.1*,-0.5,6.3
COc1ccc2c(c1)c(/C=N/Nc1nc3ccccc3[nH]1)c(C)n2C,u,-26.5,-38.1,7.1*,18.9*,16.1*,18.1*
CCOC(=O)c1cccc(NC(=O)Cn2c(CC(=O)NC)nc3ccccc32)c1,x,1.6,3.9,79.4*,87.7*,5.5,71.4*
S=c1[nH]nc(CCc2nc3ccccc3[nH]2)n1-c1cccc(Cl)c1,-0.8,0.5,-12.7,7.7*,14.1*,-6.5,0.8
CCOC(=O)c1nnn(CC(=O)NC(=O)Nc2ccccc2)c1C(=O)OCC,25.2,3.2,-4.6,7.3*,19.9*,-8.1,5.8
OCCNc1nc(Nc2ccc(Br)cc2)nc2ccccc12,2.8,-11.5,-58.3,x,x,x,x
Nc1ccc(-c2c3ccc(=O)cc-3oc3cc(O)ccc23)cc1C(=O)O,x,-2.7,2.8,0.1,x,x,x
COc1cc(CNCCN2CCOCC2)ccc1OCc1ccc(Cl)cc1Cl,x,-5.2,-72.2,7.0*,15.2*,16.5*,7.5
O=C(NCc1nc2ccccc2[nH]1)C1=C[C@H](c2ccc(C(F)(F)F)cc2)C[C@H](OCc2ccc(CO)cc2)O1,2.7,-3.6,-16.5,18.1*,48.5*,-2.9,30.1*
O=C(CCNC(=O)c1ccc(Br)cc1)OCc1ccccc1Cl,x,-2.4,x,7.0*,34.3*,-3.6,19.4*
COc1ccc(NC(=O)C(CC(=O)O)Cc2ccccc2)cc1 (stereo not drawn),x,-3.5,6.7,-0.6,x,x,x
Nc1cc(C(=O)OCC(=O)NCCCc2ccccc2)ccc1Cl,0.8,1.7,-18.2,9.0*,17.6*,-8.9,7.3
Cc1noc(C)c1C(=O)N1CCC1(C)C(=O)NS(=O)(=O)c1cccc(Cl)c1 (stereo not drawn),x,x,x,-0.2,x,x,x
CC(=O)c1ccc(N2CCN(C(=O)CCCn3c(=O)[nH]c4ccsc4c3=O)CC2)cc1,0.3,0.6,9.0,7.3*,17.1*,0.0,6.5
O=C(CCC(=O)Nc1cccc([N+](=O)[O-])c1)N/N=C/c1cccs1,-21.3,x,6.8,44.4*,69.3*,6.7,47.9*
Nc1ccccc1Nc1cc(-c2cccc(Cl)c2)nn1-c1ccccc1,-14.2,-3.8,3.7,0.6,x,x,x
COc1cc(OC)cc(C(=O)N2CCN(S(=O)(=O)c3ccc4c(c3)OCCO4)CC2)c1,x,x,x,-0.2,x,x,x
O=C(Nc1ccc(C(=O)O)cc1)/C(=C\C=C\c1ccccc1)NC(=O)c1ccc(Br)cc1,11.6,20.8,15.0,21.3*,39.6*,1.2,38.8*
SMILES,Lipid droplet,core dimer inh,HCV NS3 hel inh,Tb MetRS inh,TbMetRS confirm,Jurkat tox,Tb MetRS inh FP
Cc1cccc(OCc2nnc(SCC(=O)NCC3CCCO3)n2C)c1 (stereo not drawn),-1.2,0.6,12.5,-0.3,x,x,x
NS(=O)(=O)c1ccc(CCNC(=O)c2cc(-c3cc(Cl)ccc3O)n[nH]2)cc1,6.6,-6.5,-11.9,31.8*,37.5*,13.9,35.6*
COc1ccc(C(=O)NCC(=O)OCC(=O)N2CCC(C)CC2)cc1OC,3.2,-3.9,2.9,0.1,x,x,x
CCCCC1CC2=C(C(=O)OC(C)(C)O2)C(c2ccc(F)cc2)O1 (stereo not drawn),x,x,x,-0.6,x,x,x
O=C(N=Nc1c(O)[nH]c2ccc(Br)cc12)c1ccccc1-n1cccc1,-165.2,4.3,-9.4,8.6*,26.3*,75.8*,12.5
O=C(CSc1nc2ccc(Cl)cc2[nH]1)NC1CCCC1,-3.7,-9.1,0.9,14.2*,33.1*,1.0,14.4
O=C(CCCCn1c(=O)[nH]c2ccccc2c1=O)N1CCN(c2cccc(C(F)(F)F)c2)CC1,x,11.5,-8.6,12.0*,14.0*,8.0,4.5
CCCCN(CC)CCCNC(=O)CN1C(=O)CSc2ccc(S(=O)(=O)N3CCOCC3)cc21,-1.5,-16.6,13.0,0.1,x,x,x
O=C1NC(=Nc2ccc(O)cc2)S/C1=C/c1ccco1,18.8,-9.7,9.5,1.1,x,x,x
Cc1cc(Cn2nc(-c3ccccc3)cc2C(=O)NCc2cccc(Br)c2)on1,x,-9.0,x,54.0*,83.8*,-4.3,67.6*
CC(C)C(=O)N1CCCC1(C)C(=O)Nc1ccc2c(c1)OCO2 (stereo not drawn),x,x,x,-0.3,x,x,x
C[C@@H]1CN([C@@H](C)CO)C(=O)c2cc(NC(=O)Nc3ccccc3)ccc2O[C@@H](C)CCCCO[C@H]1CN(C)C(=O)Nc1ccc(C(F)(F)F)cc1,x,x,x,17.5*,22.4*,2.9,15.2
O=C(NCCCCCCNC(=O)c1ccccc1O)c1ccccc1O,-9.4,2.2,-6.5,6.7*,13.6*,7.8,6.3
Cc1cnc(CNC(=O)C2CCC(=O)N(Cc3ccc(Cl)cc3)C2)[nH]1 (stereo not drawn),-4.7,7.0,-5.6,31.7*,68.6*,-0.7,35.6*
Cc1[nH]c2ccc(Br)cc2c(=O)c1CN1CCCCC1,x,-6.5,-10.0,33.8*,54.6*,-6.9,27.2*
COc1ccc(C2C(=O)c3ccccc3C2=O)cc1,2.4,-42.5,6.5,0.0,x,x,x
CCc1ccc(C(=O)NNc2cc(Cl)cc(Cl)c2)cc1,-6.4,2.9,-4.2,14.7*,39.4*,2.3,18.8*
Cc1ccc(-c2cnc(C(O)c3ccc(Cl)c(Cl)c3)[nH]2)cc1 (stereo not drawn),x,x,x,9.4*,36.6*,-9.5,14.3
